Assay results as given in ChEMBL document CHEMBL4334451, “Natural Alkaloid Berberine Activity against Pseudomonas aeruginosa MexXY-Mediated Aminoglycoside Resistance: In Silico and in Vitro Studies” (J Nat Prod, 2019).
Active and inactive are the calls of the source. The rule behind the calls is not given here.

Legend:
Assay type in all cases: protein-complex assay
[1] = biological target: T1, MexXY/OprM (Pseudomonas aeruginosa (strain ATCC 15692 / DSM 22644 / CIP 104116 / JCM14847 / LMG 12228 / 1C / PRS 101 / PAO1)) (UniProt Q51487+Q9ZNG9+Q9ZNG8); test: Inhibition of MexXY/OPRM in Pseudomonas aeruginosa C89 assessed as bacterial growth up to 320 ug/ml incubated for 24 to 48 hrs by broth microdilution method
How it was run: (§1)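 Broth microdilution per CLSI, with P. aeruginosa ATCC 27853 as reference strain, in 2-fold dilution series. Plates were incubated at 37°C and read for visible growth at 24 and 48 h. Berberine stock was in 50% DMSO/50% methanol, with final DMSO kept near 1%. Berberine was tested at 10–320 µg/ml, alone or at a fixed level with serial tobramycin.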

[2] = biological target: T1, MexXY/OprM (Pseudomonas aeruginosa (strain ATCC 15692 / DSM 22644 / CIP 104116 / JCM14847 / LMG 12228 / 1C / PRS 101 / PAO1)); test: Inhibition of MexXY/OPRM in Pseudomonas aeruginosa C15 assessed as reduction in bacterial resistance to tobramycin by measuring tobramycin MIC at 80 ug/ml incubated for 24 to 48 hrs by broth microdilution method (reference value: 8 ug/ml)
[3] = biological target: T1, MexXY/OprM (Pseudomonas aeruginosa (strain ATCC 15692 / DSM 22644 / CIP 104116 / JCM14847 / LMG 12228 / 1C / PRS 101 / PAO1)); test: Inhibition of MexXY/OPRM in Pseudomonas aeruginosa C84 assessed as reduction in bacterial resistance to tobramycin by measuring tobramycin MIC at 80 ug/ml incubated for 24 to 48 hrs by broth microdilution method (reference value: 0.5 ug/ml); how it was run: as §1
[4] = biological target: T1, MexXY/OprM (Pseudomonas aeruginosa (strain ATCC 15692 / DSM 22644 / CIP 104116 / JCM14847 / LMG 12228 / 1C / PRS 101 / PAO1)); test: Inhibition of MexXY/OPRM in Pseudomonas aeruginosa C89 assessed as reduction in bacterial resistance to tobramycin by measuring tobramycin MIC at 80 ug/ml incubated for 24 to 48 hrs by broth microdilution method (reference value: >128 ug/ml); how it was run: as §1
[5] = biological target: T1, MexXY/OprM (Pseudomonas aeruginosa (strain ATCC 15692 / DSM 22644 / CIP 104116 / JCM14847 / LMG 12228 / 1C / PRS 101 / PAO1)); test: Inhibition of MexXY/OPRM in Pseudomonas aeruginosa C95 assessed as reduction in bacterial resistance to tobramycin by measuring log reduction in colony forming unit at 80 ug/ml in presence of 1XMIC to 2XMIC tobramycin measured after 24 hrs by Time-kill curve analysis

For COc1ccc2cc3[n+](cc2c1OC)CCc1cc2c(cc1-3)OCO2 [BERBERINE], the inhibition [1] was “inactive”, the MIC [2] was 8 µg/mL and the MIC [3] was 0.125 µg/mL. It also gave an MIC [4] of 64 µg/mL and an Activity [5] of 2 log10CFU.
